In ChEMBL document CHEMBL3525939, “Organic cation transporter-mediated renal secretion of ipratropium and tiotropium in rats and humans” (Drug Metab Dispos, 2011):

How the values were obtained:
[1] = biological target: T1, Solute carrier family 22 member 2 (Rattus norvegicus, UniProt Q9R0W2); assay: Binding affinity to rat Oct2 assessed as transporter-mediated drug uptake; assay type: ADME
T1 sequence (Q9R0W2 whole entry): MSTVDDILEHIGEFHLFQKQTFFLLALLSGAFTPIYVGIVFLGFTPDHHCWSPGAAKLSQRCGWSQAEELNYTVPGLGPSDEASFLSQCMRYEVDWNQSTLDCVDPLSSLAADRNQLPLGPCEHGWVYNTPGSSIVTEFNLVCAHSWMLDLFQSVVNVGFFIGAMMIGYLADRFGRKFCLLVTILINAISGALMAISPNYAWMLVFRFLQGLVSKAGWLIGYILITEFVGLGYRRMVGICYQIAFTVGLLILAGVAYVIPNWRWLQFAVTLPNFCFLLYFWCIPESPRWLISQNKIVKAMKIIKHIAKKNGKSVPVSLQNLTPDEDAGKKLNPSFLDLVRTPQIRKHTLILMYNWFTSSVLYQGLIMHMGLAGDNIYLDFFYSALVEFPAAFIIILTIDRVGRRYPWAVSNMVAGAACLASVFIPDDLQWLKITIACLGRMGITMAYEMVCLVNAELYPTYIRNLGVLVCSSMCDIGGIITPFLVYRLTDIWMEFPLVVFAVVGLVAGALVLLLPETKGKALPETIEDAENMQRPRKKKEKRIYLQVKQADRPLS
Outline: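 [3H]ipratropium (10 nM) uptake into HEK293/rOct2 cells over 30 sec at pH 7.4, 37°C, in HEPES-buffered saline transport buffer. Mock-cell uptake subtracted to give transporter-mediated uptake. Cells lysed in Triton X-100, counted by liquid scintillation, normalised to protein. Km and Vmax from non-linear least-squares fit to Michaelis-Menten equation. n = 4, mean ± SEM.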

Oct1 (Slc22a1) = biological target: T2, Oct1 (Slc22a1) (Rattus norvegicus, UniProt Q63089); assay: Drug uptake in rat Oct1 expressed HEK293 cells at 10 nM at pH 7.4 at 37 degC after 1 min relative to mock cells; assay type: ADME, cell-based; details: HEK293 cells expressing rat Oct1, pH 7.4, read-out: FC
T2 sequence (Q63089 whole entry): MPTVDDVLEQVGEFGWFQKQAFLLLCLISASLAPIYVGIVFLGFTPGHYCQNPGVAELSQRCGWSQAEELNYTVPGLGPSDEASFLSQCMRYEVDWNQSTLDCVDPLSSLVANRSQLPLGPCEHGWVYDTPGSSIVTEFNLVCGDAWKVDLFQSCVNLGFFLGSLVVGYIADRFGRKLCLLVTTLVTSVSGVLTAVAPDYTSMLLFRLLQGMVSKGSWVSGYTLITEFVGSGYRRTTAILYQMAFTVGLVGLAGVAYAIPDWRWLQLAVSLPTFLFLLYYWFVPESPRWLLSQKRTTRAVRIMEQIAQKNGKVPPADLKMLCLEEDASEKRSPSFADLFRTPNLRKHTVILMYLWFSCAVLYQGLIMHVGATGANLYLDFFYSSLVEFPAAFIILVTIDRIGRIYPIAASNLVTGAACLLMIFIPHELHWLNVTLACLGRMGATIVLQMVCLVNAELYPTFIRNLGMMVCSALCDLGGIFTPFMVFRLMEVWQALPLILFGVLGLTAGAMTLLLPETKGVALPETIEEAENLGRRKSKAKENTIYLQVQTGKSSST
Outline: (§1)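 Transfected HEK293 cells (antibiotic-selected; DMEM with 10% FBS) plated at 1 × 10^5 cells/cm2 and used after 2 days. Uptake of [3H]ipratropium or [3H]tiotropium (10 nM) for 1 min at pH 7.4, 37°C, in HEPES-buffered saline. Cells washed ice-cold, lysed in Triton X-100, counted by scintillation, normalised to protein. Uptake compared with vector-only Mock cells. n = 4.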

Kidney [2] = assay: Drug uptake in Wistar rat kidney slice at 10 nM at pH 7.4 at 37 degC after 1 min relative to control in presence of 1 mM quinidine; assay type: ADME, tissue-based; set-up: interact cpd dose 1 mM; details: pH 7.4, 1 min, 0.01 µM
Outline: (§2)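 Rat kidney slices incubated with [3H]ipratropium or [3H]tiotropium (10 nM) for 1 min at 37°C and pH 7.4. Each inhibitor given at 1 mM. Adhering water estimated from [14C]inulin uptake. Uptake expressed as percent of control without inhibitor. Mean ± SEM of 4 slices; significance by Student's t-test, p<0.05.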

Oct2 (Slc22a2) [3] = biological target: T3, Oct2 (Slc22a2) (Rattus norvegicus, UniProt Q9R0W2); assay: Drug uptake in rat Oct2 expressed HEK293 cells at 10 nM at pH 7.4 at 37 degC after 1 min relative to mock cells; assay type: ADME, cell-based; details: HEK293 cells expressing rat Oct2, pH 7.4, read-out: FC; outline: as §1
T3 sequence (Q9R0W2 whole entry): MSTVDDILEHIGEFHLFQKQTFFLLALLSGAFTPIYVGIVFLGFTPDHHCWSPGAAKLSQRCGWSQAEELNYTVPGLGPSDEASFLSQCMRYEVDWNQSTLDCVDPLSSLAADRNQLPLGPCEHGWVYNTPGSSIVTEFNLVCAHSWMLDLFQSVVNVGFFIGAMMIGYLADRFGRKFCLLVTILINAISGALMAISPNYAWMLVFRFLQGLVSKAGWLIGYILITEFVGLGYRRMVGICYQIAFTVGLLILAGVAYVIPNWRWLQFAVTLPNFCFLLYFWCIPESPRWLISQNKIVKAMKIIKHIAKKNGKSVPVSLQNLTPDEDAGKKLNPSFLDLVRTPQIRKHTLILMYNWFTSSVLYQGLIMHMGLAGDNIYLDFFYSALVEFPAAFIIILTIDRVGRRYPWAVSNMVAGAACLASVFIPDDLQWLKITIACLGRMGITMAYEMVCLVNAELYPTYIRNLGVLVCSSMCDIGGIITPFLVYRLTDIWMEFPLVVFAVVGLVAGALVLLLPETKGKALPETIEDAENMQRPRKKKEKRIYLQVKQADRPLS

Kidney [4] = assay: Drug uptake in Wistar rat kidney slice at 10 nM at pH 7.4 at 37 degC after 1 min relative to control in presence 1 mM MPP+; assay type: ADME, tissue-based; set-up: interact cpd dose 1 mM; details: pH 7.4, 1 min, 0.01 µM; outline: as §2
Kidney [5] = assay: Drug uptake in Wistar rat kidney slice at 10 nM at pH 7.4 at 37 degC after 1 min; assay type: ADME, tissue-based; details: pH 7.4, 1 min, 0.01 µM; outline: as §2
OCT2 (SLC22A2) [6] = biological target: T4, OCT2 (SLC22A2) (Homo sapiens, UniProt O15244); assay: Drug uptake in human Oct2 expressed HEK293 cells at 10 nM at pH 7.4 at 37 degC after 1 min relative to mock cells; assay type: ADME, cell-based; details: HEK293 cells expressing human Oct2, pH 7.4, read-out: FC; outline: as §1
T4 sequence (O15244 whole entry): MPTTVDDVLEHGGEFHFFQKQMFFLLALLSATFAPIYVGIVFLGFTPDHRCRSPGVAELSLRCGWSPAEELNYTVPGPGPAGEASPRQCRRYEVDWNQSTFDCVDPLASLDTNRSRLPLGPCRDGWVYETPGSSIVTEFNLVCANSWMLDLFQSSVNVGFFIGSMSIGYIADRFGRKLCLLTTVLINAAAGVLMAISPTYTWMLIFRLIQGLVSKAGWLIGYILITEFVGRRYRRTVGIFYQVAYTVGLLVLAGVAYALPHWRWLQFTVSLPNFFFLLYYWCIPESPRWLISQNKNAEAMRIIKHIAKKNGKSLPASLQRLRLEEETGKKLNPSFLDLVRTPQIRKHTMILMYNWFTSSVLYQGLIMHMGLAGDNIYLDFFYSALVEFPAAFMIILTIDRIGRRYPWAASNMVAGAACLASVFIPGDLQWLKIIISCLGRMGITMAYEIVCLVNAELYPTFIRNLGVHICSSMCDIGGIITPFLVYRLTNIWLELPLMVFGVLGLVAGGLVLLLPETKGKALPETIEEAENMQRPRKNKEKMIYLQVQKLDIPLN

Kidney [7] = assay: Drug uptake in Wistar rat kidney slice at 10 nM at pH 7.4 at 37 degC after 1 min relative to control in presence of 1 mM estrone 3-sulfate; assay type: ADME, tissue-based; set-up: interact cpd dose 1 mM; details: pH 7.4, 1 min, 0.01 µM; outline: as §2
Kidney [8] = assay: Drug uptake in Wistar rat kidney slice at 10 nM at pH 7.4 at 37 degC after 1 min relative to control in presence of 1 mM PAH; assay type: ADME, tissue-based; set-up: interact cpd dose 1 mM; details: pH 7.4, 1 min, 0.01 µM; outline: as §2
Kidney [9] = assay: Drug uptake in Wistar rat kidney slice at 10 nM at pH 7.4 at 37 degC after 1 min relative to control in presence of 1 mM cimetidine; assay type: ADME, tissue-based; set-up: interact cpd dose 1 mM; details: pH 7.4, 1 min, 0.01 µM; outline: as §2
Kidney [10] = assay: Drug uptake in Wistar rat kidney slice at 10 nM at pH 7.4 at 37 degC after 1 min relative to control in presence of 1 mM TEA+; assay type: ADME, tissue-based; set-up: interact cpd dose 1 mM; details: pH 7.4, 1 min, 0.01 µM; outline: as §2
Kidney [11] = assay: Drug uptake in Wistar rat kidney slice at 10 nM at pH 7.4 at 37 degC after 1 min relative to control in presence of ipratropium; assay type: ADME, tissue-based; details: pH 7.4, 1 min, 0.01 µM; outline: as §2
Kidney [12] = assay: Drug uptake in Wistar rat kidney slice at 10 nM at pH 7.4 at 37 degC after 1 min relative to control in presence of 1 mM imipramine; assay type: ADME, tissue-based; set-up: interact cpd dose 1 mM; details: pH 7.4, 1 min, 0.01 µM; outline: as §2
[13] = substrate: NCCc1ccc(O)c(O)c1; assay: cells, lysate or membranes named

## C[n+]1ccc(-c2ccccc2)cc1
[1]
  Km: 17 µM

## C[N+]1(C)[C@@H]2C[C@@H](OC(=O)C(O)(c3cccs3)c3cccs3)C[C@@H]1[C@H]1O[C@H]12.[Br-]
Oct1 (Slc22a1)
  uptake ratio at 1 min, 0.01 µM: 8.4
Kidney [2]
  Drug uptake: 34.9%
Oct2 (Slc22a2) [3]
  uptake ratio at 1 min, 0.01 µM: 3
Kidney [4]
  Drug uptake: 39.8%
Kidney [5]
  Drug uptake: 100%
OCT2 (SLC22A2) [6]
  uptake ratio at 1 min, 0.01 µM: 8.5
Kidney [7]
  Drug uptake: 104%
Kidney [8]
  Drug uptake: 97.4%
Kidney [9]
  Drug uptake: 54.5%
Kidney [10]
  Drug uptake: 67.3%
Kidney [11]
  Drug uptake: 25.6%
Kidney [12]
  Drug uptake: 36.7%

B1: Solute carrier family 22 member 2 (Rattus norvegicus) (protein)
chain: MSTVDDILEHIGEFHLFQKQTFFLLALLSGAFTPIYVGIVFLGFTPDHHCWSPGAAKLSQRCGWSQAEELNYTVPGLGPSDEASFLSQCMRYEVDWNQSTLDCVDPLSSLAADRNQLPLGPCEHGWVYNTPGSSIVTEFNLVCAHSWMLDLFQSVVNVGFFIGAMMIGYLADRFGRKFCLLVTILINAISGALMAISPNYAWMLVFRFLQGLVSKAGWLIGYILITEFVGLGYRRMVGICYQIAFTVGLLILAGVAYVIPNWRWLQFAVTLPNFCFLLYFWCIPESPRWLISQNKIVKAMKIIKHIAKKNGKSVPVSLQNLTPDEDAGKKLNPSFLDLVRTPQIRKHTLILMYNWFTSSVLYQGLIMHMGLAGDNIYLDFFYSALVEFPAAFIIILTIDRVGRRYPWAVSNMVAGAACLASVFIPDDLQWLKITIACLGRMGITMAYEMVCLVNAELYPTYIRNLGVLVCSSMCDIGGIITPFLVYRLTDIWMEFPLVVFAVVGLVAGALVLLLPETKGKALPETIEDAENMQRPRKKKEKRIYLQVKQADRPLS
[13]
  Km: 650 µM
